Assays:
[1] = tested on: Mast/stem cell growth factor receptor Kit (Homo sapiens), P10721 [V559D,V654A]; assay: Competitive binding affinity to KIT V559D/V654A double mutant (unknown origin) at 10 uM in presence of ATP relative to control
Method in brief: (§1)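 In vitro ATP-site competition binding assay, part of profiling against a diverse panel of 128 kinases. Each compound was tested at a single concentration of 10 µM. Kinome selectivity was summarized as S15 selectivity scores.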

[2] = target: Mitogen-activated protein kinase kinase kinase 11 (Homo sapiens) (UniProt Q16584); assay: Competitive binding affinity to MLK3 (unknown origin) at 10 uM in presence of ATP relative to control
[3] = target: T1, Serine/threonine-protein kinase D3 (Homo sapiens) (UniProt O94806); assay: Competitive binding affinity to PRKD3 (unknown origin) at 10 uM in presence of ATP relative to control
T1 sequence (whole entry): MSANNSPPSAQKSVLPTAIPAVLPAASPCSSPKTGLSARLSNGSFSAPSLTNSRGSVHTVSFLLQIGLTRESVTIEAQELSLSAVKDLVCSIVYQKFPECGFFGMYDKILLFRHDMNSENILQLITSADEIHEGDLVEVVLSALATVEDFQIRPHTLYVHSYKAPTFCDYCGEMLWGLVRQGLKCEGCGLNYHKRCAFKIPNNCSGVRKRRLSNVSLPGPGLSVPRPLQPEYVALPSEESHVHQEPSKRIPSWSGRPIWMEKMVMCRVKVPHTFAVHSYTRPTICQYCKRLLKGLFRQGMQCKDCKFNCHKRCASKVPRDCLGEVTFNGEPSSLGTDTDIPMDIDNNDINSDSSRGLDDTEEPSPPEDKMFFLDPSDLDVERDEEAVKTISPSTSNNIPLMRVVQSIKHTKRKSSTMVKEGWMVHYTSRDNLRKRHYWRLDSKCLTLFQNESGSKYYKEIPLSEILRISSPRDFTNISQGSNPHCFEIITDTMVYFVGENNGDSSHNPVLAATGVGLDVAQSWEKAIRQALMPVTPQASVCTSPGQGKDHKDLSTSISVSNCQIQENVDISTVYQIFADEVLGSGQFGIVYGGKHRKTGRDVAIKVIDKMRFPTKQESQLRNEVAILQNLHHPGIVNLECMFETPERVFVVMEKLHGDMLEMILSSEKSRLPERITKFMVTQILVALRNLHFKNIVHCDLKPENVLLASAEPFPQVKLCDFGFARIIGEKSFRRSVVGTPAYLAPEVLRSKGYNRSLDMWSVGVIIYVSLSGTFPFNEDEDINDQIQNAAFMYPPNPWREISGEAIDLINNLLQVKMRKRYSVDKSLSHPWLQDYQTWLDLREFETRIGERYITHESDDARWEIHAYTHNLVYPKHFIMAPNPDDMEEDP

[4] = target: Ribosomal protein S6 kinase alpha-5 (Homo sapiens) (UniProt O75582); assay: Competitive binding affinity to RPS6KA5 kinase domain 2 (unknown origin) at 10 uM in presence of ATP relative to control
[5] = target: T2, Serine/threonine-protein kinase D2 (Homo sapiens) (UniProt Q9BZL6); assay: Competitive binding affinity to PRKD2 (unknown origin) at 10 uM in presence of ATP relative to control
T2 sequence (whole entry): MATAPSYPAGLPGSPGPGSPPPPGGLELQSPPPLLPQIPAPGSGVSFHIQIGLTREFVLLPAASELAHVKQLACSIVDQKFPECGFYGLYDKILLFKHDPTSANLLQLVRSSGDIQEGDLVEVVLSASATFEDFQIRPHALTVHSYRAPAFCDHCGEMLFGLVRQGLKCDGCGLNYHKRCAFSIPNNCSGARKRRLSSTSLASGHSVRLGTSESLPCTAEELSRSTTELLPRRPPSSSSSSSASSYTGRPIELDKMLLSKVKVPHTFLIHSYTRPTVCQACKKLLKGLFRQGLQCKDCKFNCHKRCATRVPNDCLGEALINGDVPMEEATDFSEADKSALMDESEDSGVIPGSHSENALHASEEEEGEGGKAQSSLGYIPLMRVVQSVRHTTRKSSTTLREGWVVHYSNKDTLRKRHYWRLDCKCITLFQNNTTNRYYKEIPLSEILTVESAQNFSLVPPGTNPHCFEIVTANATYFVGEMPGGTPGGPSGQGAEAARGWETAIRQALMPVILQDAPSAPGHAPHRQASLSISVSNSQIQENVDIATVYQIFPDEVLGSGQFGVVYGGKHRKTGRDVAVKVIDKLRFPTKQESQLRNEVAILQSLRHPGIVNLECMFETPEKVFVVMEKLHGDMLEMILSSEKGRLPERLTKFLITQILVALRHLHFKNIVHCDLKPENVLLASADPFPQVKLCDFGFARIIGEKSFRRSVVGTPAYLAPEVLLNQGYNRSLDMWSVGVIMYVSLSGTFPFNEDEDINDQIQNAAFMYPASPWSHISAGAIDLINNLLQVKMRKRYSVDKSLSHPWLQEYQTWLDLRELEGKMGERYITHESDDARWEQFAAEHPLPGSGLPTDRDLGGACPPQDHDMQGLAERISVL

[6] = target: Tyrosine-protein kinase Fer (Homo sapiens) (UniProt P16591); assay: Competitive binding affinity to FER (unknown origin) at 10 uM in presence of ATP relative to control; method in brief: as §1
[7] = target: Myosin-IIIa (Homo sapiens) (UniProt Q8NEV4); assay: Competitive binding affinity to MYO3A (unknown origin) at 10 uM in presence of ATP relative to control
[8] = target: Ribosomal protein S6 kinase alpha-6 (Homo sapiens) (UniProt Q9UK32); assay: Competitive binding affinity to RPS6KA6 kinase domain 2 (unknown origin) at 10 uM in presence of ATP relative to control
[9] = target: Proto-oncogene tyrosine-protein kinase receptor Ret (Homo sapiens) (UniProt P07949); assay: Competitive binding affinity to RET (unknown origin) at 10 uM in presence of ATP relative to control
[10] = target: 5'-AMP-activated protein kinase catalytic subunit alpha-2 (Homo sapiens) (UniProt P54646); assay: Competitive binding affinity to AMPKalpha2 (unknown origin) at 10 uM in presence of ATP relative to control
Method in brief: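 In vitro ATP-site competition binding assay across a diverse panel of 128 kinases, with each compound tested at a single concentration. Kinase binding is expressed relative to control.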

[11] = target: Citron Rho-interacting kinase (Homo sapiens, UniProt O14578); assay: Competitive binding affinity to CIT (unknown origin) at 10 uM in presence of ATP relative to control
[12] = target: Maternal embryonic leucine zipper kinase (Homo sapiens) (UniProt Q14680); assay: Competitive binding affinity to MELK (unknown origin) at 10 uM in presence of ATP relative to control
[13] = target: Activin receptor type-1-like (Homo sapiens) (UniProt P37023); assay: Competitive binding affinity to ACVRL1 (unknown origin) at 10 uM in presence of ATP relative to control
Sequence of Activin receptor type-1-like (Homo sapiens) (P37023 whole entry): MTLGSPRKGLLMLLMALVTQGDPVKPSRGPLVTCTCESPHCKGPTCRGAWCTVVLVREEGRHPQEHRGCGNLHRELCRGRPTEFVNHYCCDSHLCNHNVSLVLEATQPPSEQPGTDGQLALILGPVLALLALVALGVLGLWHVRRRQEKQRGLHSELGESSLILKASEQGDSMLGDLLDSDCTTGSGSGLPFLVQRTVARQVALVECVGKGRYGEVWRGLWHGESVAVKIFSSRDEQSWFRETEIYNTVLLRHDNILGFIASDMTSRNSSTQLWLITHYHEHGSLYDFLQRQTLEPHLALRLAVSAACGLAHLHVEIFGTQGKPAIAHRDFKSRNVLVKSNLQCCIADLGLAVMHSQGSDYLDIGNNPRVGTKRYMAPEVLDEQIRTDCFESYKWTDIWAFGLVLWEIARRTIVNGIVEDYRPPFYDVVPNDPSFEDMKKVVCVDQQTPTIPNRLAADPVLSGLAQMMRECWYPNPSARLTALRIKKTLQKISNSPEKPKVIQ

Sequence of Mast/stem cell growth factor receptor Kit (Homo sapiens), P10721 [V559D,V654A] (P10721 whole entry V559D/V654A): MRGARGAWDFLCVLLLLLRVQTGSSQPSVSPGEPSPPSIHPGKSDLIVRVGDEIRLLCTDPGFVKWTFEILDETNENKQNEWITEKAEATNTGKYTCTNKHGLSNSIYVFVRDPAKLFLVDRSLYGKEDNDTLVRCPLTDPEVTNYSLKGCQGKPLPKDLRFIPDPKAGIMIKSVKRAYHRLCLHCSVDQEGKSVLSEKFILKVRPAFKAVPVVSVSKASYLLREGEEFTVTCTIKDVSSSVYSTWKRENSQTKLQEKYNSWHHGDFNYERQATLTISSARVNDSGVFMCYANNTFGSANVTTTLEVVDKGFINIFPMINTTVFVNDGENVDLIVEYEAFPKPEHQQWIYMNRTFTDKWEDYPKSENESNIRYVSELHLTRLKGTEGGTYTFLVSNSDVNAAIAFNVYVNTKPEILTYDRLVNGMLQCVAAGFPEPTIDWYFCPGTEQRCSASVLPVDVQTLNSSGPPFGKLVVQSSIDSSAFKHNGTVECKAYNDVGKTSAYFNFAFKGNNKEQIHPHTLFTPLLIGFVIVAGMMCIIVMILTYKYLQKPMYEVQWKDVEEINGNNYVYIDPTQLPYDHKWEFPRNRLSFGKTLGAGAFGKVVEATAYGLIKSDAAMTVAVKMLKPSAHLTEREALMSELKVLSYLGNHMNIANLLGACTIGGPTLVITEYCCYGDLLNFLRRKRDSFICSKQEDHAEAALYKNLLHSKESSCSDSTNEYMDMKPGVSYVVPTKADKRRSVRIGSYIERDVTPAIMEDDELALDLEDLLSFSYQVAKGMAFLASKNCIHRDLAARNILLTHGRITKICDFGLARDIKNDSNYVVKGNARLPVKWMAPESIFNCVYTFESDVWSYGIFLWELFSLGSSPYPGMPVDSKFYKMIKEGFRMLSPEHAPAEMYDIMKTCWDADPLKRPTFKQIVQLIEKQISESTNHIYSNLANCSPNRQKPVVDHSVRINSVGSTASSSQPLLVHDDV
Sequence of Maternal embryonic leucine zipper kinase (Homo sapiens) (Q14680 whole entry, looked up): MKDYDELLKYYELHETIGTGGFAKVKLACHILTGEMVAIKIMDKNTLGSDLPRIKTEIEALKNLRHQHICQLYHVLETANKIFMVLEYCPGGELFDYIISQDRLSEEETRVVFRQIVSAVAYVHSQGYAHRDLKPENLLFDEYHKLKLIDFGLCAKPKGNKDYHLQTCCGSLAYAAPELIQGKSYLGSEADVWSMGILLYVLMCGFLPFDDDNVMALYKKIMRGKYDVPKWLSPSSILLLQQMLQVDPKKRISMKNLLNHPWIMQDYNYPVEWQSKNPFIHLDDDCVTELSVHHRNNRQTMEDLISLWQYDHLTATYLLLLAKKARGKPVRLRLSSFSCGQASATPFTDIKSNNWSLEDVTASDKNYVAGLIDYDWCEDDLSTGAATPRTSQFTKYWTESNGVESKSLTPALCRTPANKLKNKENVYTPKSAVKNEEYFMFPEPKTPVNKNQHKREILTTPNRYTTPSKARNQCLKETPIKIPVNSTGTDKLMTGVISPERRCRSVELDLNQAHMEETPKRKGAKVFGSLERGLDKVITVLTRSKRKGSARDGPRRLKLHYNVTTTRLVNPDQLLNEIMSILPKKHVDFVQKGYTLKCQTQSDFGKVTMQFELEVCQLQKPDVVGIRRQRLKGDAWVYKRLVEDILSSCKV
Sequence of Mitogen-activated protein kinase kinase kinase 11 (Homo sapiens) (Q16584 whole entry, looked up): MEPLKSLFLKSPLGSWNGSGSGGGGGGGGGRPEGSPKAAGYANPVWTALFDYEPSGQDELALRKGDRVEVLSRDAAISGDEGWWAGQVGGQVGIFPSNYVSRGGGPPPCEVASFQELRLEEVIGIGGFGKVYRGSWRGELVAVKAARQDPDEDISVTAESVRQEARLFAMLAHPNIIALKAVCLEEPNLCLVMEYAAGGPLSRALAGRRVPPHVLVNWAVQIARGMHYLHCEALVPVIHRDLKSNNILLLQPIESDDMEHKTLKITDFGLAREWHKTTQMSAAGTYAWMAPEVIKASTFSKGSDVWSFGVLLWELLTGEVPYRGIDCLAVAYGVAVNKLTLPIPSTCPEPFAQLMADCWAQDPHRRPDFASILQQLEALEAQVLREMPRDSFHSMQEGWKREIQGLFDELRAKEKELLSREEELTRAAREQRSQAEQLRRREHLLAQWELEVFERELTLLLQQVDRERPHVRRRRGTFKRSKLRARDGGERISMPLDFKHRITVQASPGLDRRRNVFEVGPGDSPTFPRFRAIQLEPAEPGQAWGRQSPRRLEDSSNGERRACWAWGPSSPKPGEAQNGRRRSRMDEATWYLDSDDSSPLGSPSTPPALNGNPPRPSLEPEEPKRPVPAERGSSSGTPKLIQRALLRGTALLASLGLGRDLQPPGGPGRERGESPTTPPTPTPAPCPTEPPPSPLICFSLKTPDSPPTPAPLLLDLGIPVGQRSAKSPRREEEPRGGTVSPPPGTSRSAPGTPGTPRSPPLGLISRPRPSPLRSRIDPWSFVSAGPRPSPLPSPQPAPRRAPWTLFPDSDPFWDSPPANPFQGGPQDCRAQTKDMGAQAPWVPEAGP
Sequence of 5'-AMP-activated protein kinase catalytic subunit alpha-2 (Homo sapiens) (P54646 whole entry, looked up): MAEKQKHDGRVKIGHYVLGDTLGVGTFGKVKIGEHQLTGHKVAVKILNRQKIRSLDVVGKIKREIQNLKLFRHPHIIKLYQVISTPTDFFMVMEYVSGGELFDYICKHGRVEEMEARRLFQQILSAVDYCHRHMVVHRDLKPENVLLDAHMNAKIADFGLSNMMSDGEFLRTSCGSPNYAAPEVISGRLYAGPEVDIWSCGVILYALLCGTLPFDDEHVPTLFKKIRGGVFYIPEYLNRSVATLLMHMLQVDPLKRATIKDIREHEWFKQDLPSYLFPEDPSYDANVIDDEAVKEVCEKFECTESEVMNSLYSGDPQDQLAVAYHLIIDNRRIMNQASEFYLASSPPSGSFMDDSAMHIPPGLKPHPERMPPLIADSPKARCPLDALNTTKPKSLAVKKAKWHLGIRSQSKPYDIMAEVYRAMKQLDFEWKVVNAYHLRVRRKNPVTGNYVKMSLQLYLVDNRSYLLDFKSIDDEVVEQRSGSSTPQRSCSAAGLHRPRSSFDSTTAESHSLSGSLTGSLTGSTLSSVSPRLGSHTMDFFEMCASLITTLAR
Sequence of Ribosomal protein S6 kinase alpha-5 (Homo sapiens) (O75582 whole entry, looked up, the tested form may be a part): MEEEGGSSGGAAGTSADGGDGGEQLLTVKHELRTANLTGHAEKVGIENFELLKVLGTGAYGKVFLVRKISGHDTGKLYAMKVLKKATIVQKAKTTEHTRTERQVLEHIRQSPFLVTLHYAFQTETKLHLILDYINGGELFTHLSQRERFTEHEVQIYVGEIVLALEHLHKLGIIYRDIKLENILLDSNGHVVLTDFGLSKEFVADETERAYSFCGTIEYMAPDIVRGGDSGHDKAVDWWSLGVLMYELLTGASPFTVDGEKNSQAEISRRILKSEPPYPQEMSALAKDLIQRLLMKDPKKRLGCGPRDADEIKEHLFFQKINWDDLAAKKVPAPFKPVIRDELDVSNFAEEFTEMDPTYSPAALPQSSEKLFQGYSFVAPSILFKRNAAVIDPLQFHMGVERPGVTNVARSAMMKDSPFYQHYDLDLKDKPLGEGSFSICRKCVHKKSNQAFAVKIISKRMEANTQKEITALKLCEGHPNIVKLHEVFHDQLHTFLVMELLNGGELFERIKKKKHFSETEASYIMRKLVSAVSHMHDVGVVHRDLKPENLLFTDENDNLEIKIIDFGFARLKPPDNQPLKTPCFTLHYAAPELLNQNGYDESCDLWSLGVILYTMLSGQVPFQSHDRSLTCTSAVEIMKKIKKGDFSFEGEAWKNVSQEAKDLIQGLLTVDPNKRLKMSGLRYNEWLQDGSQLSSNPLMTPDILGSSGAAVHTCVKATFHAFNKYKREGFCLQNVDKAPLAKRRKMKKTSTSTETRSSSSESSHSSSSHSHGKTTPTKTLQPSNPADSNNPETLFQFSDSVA
Sequence of Ribosomal protein S6 kinase alpha-6 (Homo sapiens) (Q9UK32 whole entry, the tested form may be a part): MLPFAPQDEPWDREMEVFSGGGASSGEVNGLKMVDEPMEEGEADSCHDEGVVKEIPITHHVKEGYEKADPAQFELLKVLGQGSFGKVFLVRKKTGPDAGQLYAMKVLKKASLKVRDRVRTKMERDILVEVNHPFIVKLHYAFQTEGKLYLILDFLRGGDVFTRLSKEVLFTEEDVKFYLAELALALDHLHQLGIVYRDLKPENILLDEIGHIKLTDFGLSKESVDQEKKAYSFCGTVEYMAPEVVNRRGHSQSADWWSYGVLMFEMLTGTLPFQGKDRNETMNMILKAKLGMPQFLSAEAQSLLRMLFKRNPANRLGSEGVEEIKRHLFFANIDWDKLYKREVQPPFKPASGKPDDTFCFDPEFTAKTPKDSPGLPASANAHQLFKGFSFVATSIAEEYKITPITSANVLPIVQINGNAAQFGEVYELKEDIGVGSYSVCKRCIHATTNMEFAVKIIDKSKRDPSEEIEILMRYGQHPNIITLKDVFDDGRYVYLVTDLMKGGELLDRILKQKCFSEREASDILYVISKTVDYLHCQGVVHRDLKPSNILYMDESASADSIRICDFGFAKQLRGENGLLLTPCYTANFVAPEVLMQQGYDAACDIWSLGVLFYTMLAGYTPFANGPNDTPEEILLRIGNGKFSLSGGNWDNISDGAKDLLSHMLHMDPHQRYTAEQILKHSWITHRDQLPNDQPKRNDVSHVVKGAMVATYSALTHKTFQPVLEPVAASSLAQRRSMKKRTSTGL

| inhibition [1] [%] | inhibition [2] [%] | inhibition [3] [%] | inhibition [4] [%] | inhibition [5] [%] | inhibition [6] [%] | inhibition [7] [%] | inhibition [8] [%] | inhibition [9] [%] | inhibition [10] [%] | inhibition [11] [%] | inhibition [12] [%] | inhibition [13] [%] | Compound |
| --- | --- | --- | --- | --- | --- | --- | --- | --- | --- | --- | --- | --- | --- |
| 87 | < 50 | 96 | 66 | 91 | < 50 | < 50 | 100 | < 50 | < 50 | 75 | 74 | < 50 | O[C@H]1CC[C@H](Nc2nccc(-n3ncc4ccccc43)n2)CC1 |
| 64 | < 50 | 94 | < 50 | 88 | < 50 | < 50 | 84 | < 50 | < 50 | 79 | < 50 | < 50 | O[C@H]1CC[C@H](Nc2nccc(-n3ccc4ccccc43)n2)CC1 |
| 67 | < 50 | 100 | 85 | 98 | < 50 | < 50 | 100 | < 50 | 74 | 98 | 94 | < 50 | O[C@H]1CC[C@H](Nc2nccc(-n3nnc4ccccc43)n2)CC1 |

Second part, the compound before the results:

| Compound | inhibition [1] [%] | inhibition [2] [%] | inhibition [3] [%] | inhibition [4] [%] | inhibition [5] [%] | inhibition [6] [%] | inhibition [7] [%] | inhibition [8] [%] | inhibition [9] [%] | inhibition [10] [%] | inhibition [11] [%] | inhibition [12] [%] | inhibition [13] [%] |
| --- | --- | --- | --- | --- | --- | --- | --- | --- | --- | --- | --- | --- | --- |
| N[C@H]1CC[C@H](Nc2nccc(-n3nnc4ccccc43)n2)CC1 |  |  |  |  |  | < 50 |  |  |  |  |  |  |  |
| O[C@H]1CC[C@H](Nc2nccc(-c3n[nH]c4ccccc34)n2)CC1 | 82 | 88 |  |  |  | 97 |  |  | 94 | 89 |  | 94 | < 50 |
| CS(=O)(=O)CCCOc1cccc2c1ccn2-c1ccnc(N[C@H]2CC[C@H](C(=O)N3CCC(O)CC3)CC2)n1 |  |  |  |  |  |  |  |  |  |  | > 85 |  |  |
| O=C([C@H]1CC[C@H](Nc2nccc(-n3nnc4ccccc43)n2)CC1)N1CCOCC1 |  |  |  |  |  | < 50 |  |  |  |  |  |  |  |
